Results on 34 molecules are retold here after ChEMBL document CHEMBL4392861, “Synthesis and evaluation of the HIF-1α inhibitory activities of novel ursolic acid tetrazole derivatives” (Bioorg Med Chem Lett, 2019).

Common to all, as to format: cell-based
Series [1] has as its target Hypoxia-inducible factor 1-alpha (Homo sapiens, UniProt Q16665). The experiment in a line: Inhibition of hypoxia-induced HIF1alpha transcriptional activity in human Hep3B cells after 24 hrs in hypoxic condition by HRE-dependent dual luciferase reporter gene assay. The method in brief: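 Hep3B cells transiently co-transfected with pGL3-HRE-luciferase and pRL-CMV vectors, incubated 24 h, then treated with compounds for 24 h under hypoxia. Luciferase activity measured […]. IC50 given as mean ± SE, n=3.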
In general terms: A reporter such as luciferase makes a cellular process visible.

Series [2] has as its system Hep 3B2. The series is described as follows: Cytotoxicity against human Hep3B cells assessed as reduction in cell viability after 24 hrs by MTT assay. The method in brief: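 Hep3B cells exposed to compounds for 24 h under normoxic conditions; viability read by MTT assay; IC50 from mean ± SE, n=3.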
(In general: Tetrazolium dyes change colour on reduction, which living cells bring about.)

Series [3] concerns Hep 3B2. The series is described as follows: Cytotoxicity against human Hep3B cells assessed as reduction in cell viability up to 30 uM after 24 hrs in presence of 20% O2 by MTT assay. The following applies: hep 3b2, 24 h. The method in brief: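 Hep3B cells treated with the indicated concentrations (up to 30 µM) for 24 h, then viability determined by MTT assay.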

One may read the IC50 as the point on the concentration scale where inhibition reaches its midpoint. In the case of `COc1ccc(-c2nnnn2CCCOC(=O)[C@]23CC[C@@H](C)[C@H](C)[C@H]2C2=CC[C@@H]4[C@@]5(C)CC[C@H](O)C(C)(C)[C@@H]5CC[C@@]4(C)[C@]2(C)CC3)cc1`, the IC50 in series [1] was 27.4 µM; in series [2] it was over 100 µM.
For the molecule `C[C@H]1[C@H](C)CC[C@]2(C(=O)Nc3nnn[nH]3)CC[C@]3(C)C(=CC[C@@H]4[C@@]5(C)CC/C(=N\Nc6ccccc6)C(C)(C)[C@@H]5CC[C@]43C)[C@H]12`, the values for the IC50 in series [1] and in series [2] were 2.2 µM and 11.9 µM, respectively.
For `C[C@H]1[C@H](C)CC[C@]2(C(=O)OCCNc3nnn[nH]3)CC[C@]3(C)C(=CC[C@@H]4[C@@]5(C)CC[C@H](O)C(C)(C)[C@@H]5CC[C@]43C)[C@H]12`, in that order: 8.5 µM and over 100 µM.
As to `C[C@H]1[C@H](C)CC[C@]2(C(=O)OCCn3nnnc3-c3ccccc3)CC[C@]3(C)C(=CC[C@@H]4[C@@]5(C)CC[C@H](O)C(C)(C)[C@@H]5CC[C@]43C)[C@H]12`, the IC50 was 18.1 µM in series [1] and over 100 µM in series [2].
For `C[C@H]1[C@H](C)CC[C@]2(C(=O)OCCCNc3ccc(-c4nnn[nH]4)cc3)CC[C@]3(C)C(=CC[C@@H]4[C@@]5(C)CC[C@H](O)C(C)(C)[C@@H]5CC[C@]43C)[C@H]12`, the IC50 in series [1] and in series [2] was over 100 µM in each case.
For `C[C@H]1[C@H](C)CC[C@]2(C(=O)OCCCNc3ccccc3-c3nnn[nH]3)CC[C@]3(C)C(=CC[C@@H]4[C@@]5(C)CC[C@H](O)C(C)(C)[C@@H]5CC[C@]43C)[C@H]12`, the IC50 in series [1] and in series [2] was over 100 µM throughout.
With `C[C@H]1[C@H](C)CC[C@]2(C(=O)OCCn3nnnc3-c3ccc(Cl)cc3)CC[C@]3(C)C(=CC[C@@H]4[C@@]5(C)CC[C@H](O)C(C)(C)[C@@H]5CC[C@]43C)[C@H]12`, the IC50 is 76.4 µM in series [1] and over 100 µM in series [2].
In the same order, the values of `C[C@H]1[C@H](C)CC[C@]2(C(=O)OCCCNc3ccc(-c4nnn[nH]4)cc3)CC[C@]3(C)C(=CC[C@@H]4[C@@]5(C)CCC(=O)C(C)(C)[C@@H]5CC[C@]43C)[C@H]12` are over 100 µM and over 100 µM.
In the same order, the values of `C[C@H]1[C@H](C)CC[C@]2(C(=O)Nc3nnn[nH]3)CC[C@]3(C)C(=CC[C@@H]4[C@@]5(C)CC[C@H](OC(=O)C(F)(F)F)C(C)(C)[C@@H]5CC[C@]43C)[C@H]12` are 1.6 µM and 6.4 µM.
Consider `C[C@H]1[C@H](C)CC[C@]2(C(=O)OCCCNc3ccccc3-c3nnn[nH]3)CC[C@]3(C)C(=CC[C@@H]4[C@@]5(C)CCC(=O)C(C)(C)[C@@H]5CC[C@]43C)[C@H]12`, for which the IC50 in series [1] and in series [2] was over 100 µM each time.
Consider `C[C@H]1[C@H](C)CC[C@]2(C(=O)OCCCn3nnnc3-c3ccc4c(c3)OCO4)CC[C@]3(C)C(=CC[C@@H]4[C@@]5(C)CC[C@H](O)C(C)(C)[C@@H]5CC[C@]43C)[C@H]12`, for which the results for the IC50 in series [1] and in series [2] were 83 µM and over 100 µM, respectively.
For `COc1ccc(-c2nnnn2CCOC(=O)[C@]23CC[C@@H](C)[C@H](C)[C@H]2C2=CC[C@@H]4[C@@]5(C)CC[C@H](O)C(C)(C)[C@@H]5CC[C@@]4(C)[C@]2(C)CC3)cc1`, the half-inhibitory concentration (IC50) in series [1] and in series [2] was over 100 µM in each case.
Consider `C[C@H]1[C@H](C)CC[C@]2(C(=O)OCCNc3ccccc3-c3nnn[nH]3)CC[C@]3(C)C(=CC[C@@H]4[C@@]5(C)CCC(=O)C(C)(C)[C@@H]5CC[C@]43C)[C@H]12`, for which the IC50 in series [1] and in series [2] was over 100 µM throughout.
As to `CCCC(=O)O[C@H]1CC[C@]2(C)[C@H]3CC=C4[C@@H]5[C@@H](C)[C@H](C)CC[C@]5(C(=O)Nc5nnn[nH]5)CC[C@@]4(C)[C@]3(C)CC[C@H]2C1(C)C`, the IC50 was determined as 1.4 µM in series [1] and 4.7 µM in series [2].
As to `C[C@H]1[C@H](C)CC[C@]2(C(=O)OCCCn3nnnc3-c3ccccc3)CC[C@]3(C)C(=CC[C@@H]4[C@@]5(C)CC[C@H](O)C(C)(C)[C@@H]5CC[C@]43C)[C@H]12`, the IC50 in series [1] was 40 µM; in series [2] it was over 100 µM.
Take `C[C@H]1[C@H](C)CC[C@]2(C(=O)O)CC[C@]3(C)C(=CC[C@@H]4[C@@]5(C)CC(=C\c6ccc(Cl)cc6)/C(=N\NC(=N)N)C(C)(C)[C@@H]5CC[C@]43C)[C@H]12`: the half-maximal inhibitory concentration (IC50) was 4 µM in series [1] and over 100 µM in series [2].
On to `CC(=O)O[C@H]1CC[C@]2(C)[C@H]3CC=C4[C@@H]5[C@@H](C)[C@H](C)CC[C@]5(C(=O)Nc5nnn[nH]5)CC[C@@]4(C)[C@]3(C)CC[C@H]2C1(C)C`, for which, in series [1], the midpoint of inhibition, the IC50, lay at 4.7 µM and the inhibition result is “Dose-dependent effect”. Moreover, the Activity entry in series [3] is “Non-Toxic”. Besides, the IC50 in series [2] is over 100 µM.
Turning to `C[C@H]1[C@H](C)CC[C@]2(C(=O)OCCNc3nnn[nH]3)CC[C@]3(C)C(=CC[C@@H]4[C@@]5(C)CCC(=O)C(C)(C)[C@@H]5CC[C@]43C)[C@H]12`, the IC50 in series [1] is 14.2 µM; in series [2], over 100 µM.
For the molecule `C[C@H]1[C@H](C)CC[C@]2(C(=O)OCCNc3ccc(-c4nnn[nH]4)cc3)CC[C@]3(C)C(=CC[C@@H]4[C@@]5(C)CC[C@H](O)C(C)(C)[C@@H]5CC[C@]43C)[C@H]12`, the IC50 is 26.2 µM in series [1] and over 100 µM in series [2].
In the case of `C[C@H]1[C@H](C)CC[C@]2(C(=O)Nc3nnn[nH]3)CC[C@]3(C)C(=CC[C@@H]4[C@@]5(C)CC[C@H](OC(=O)c6ccccc6)C(C)(C)[C@@H]5CC[C@]43C)[C@H]12`, the concentration for half-maximal inhibition (IC50) in series [1] was determined as 0.8 µM; in series [2] it was 18.5 µM.
In the case of `C[C@H]1[C@H](C)CC[C@]2(C(=O)OCCNc3ccc(-c4nnn[nH]4)cc3)CC[C@]3(C)C(=CC[C@@H]4[C@@]5(C)CCC(=O)C(C)(C)[C@@H]5CC[C@]43C)[C@H]12`, the figures for the IC50 in series [1] and in series [2] were 18.1 µM and over 100 µM, respectively.
In the same order, the values of `C[C@H]1[C@H](C)CC[C@]2(C(=O)OCCNc3cccc(-c4nnn[nH]4)c3)CC[C@]3(C)C(=CC[C@@H]4[C@@]5(C)CCC(=O)C(C)(C)[C@@H]5CC[C@]43C)[C@H]12` are over 100 µM and over 100 µM.
Regarding `C[C@H]1[C@H](C)CC[C@]2(C(=O)O)CC[C@]3(C)C(=CC[C@@H]4[C@@]5(C)CC[C@H](O)C(C)(C)[C@@H]5CC[C@]43C)[C@H]12` [URSOLIC ACID], the IC50 in series [1] is over 100 µM.
Consider `C[C@H]1[C@H](C)CC[C@]2(C(=O)OCCCNc3cccc(-c4nnn[nH]4)c3)CC[C@]3(C)C(=CC[C@@H]4[C@@]5(C)CCC(=O)C(C)(C)[C@@H]5CC[C@]43C)[C@H]12`, for which the IC50 in series [1] and in series [2] was over 100 µM each time.
In the case of `C[C@H]1[C@H](C)CC[C@]2(C(=O)OCCNc3cccc(-c4nnn[nH]4)c3)CC[C@]3(C)C(=CC[C@@H]4[C@@]5(C)CC[C@H](O)C(C)(C)[C@@H]5CC[C@]43C)[C@H]12`, the IC50 in series [1] is 8.9 µM; in series [2], over 100 µM.
In the same order, the values of `C[C@H]1[C@H](C)CC[C@]2(C(=O)OCCCNc3nnn[nH]3)CC[C@]3(C)C(=CC[C@@H]4[C@@]5(C)CC[C@H](O)C(C)(C)[C@@H]5CC[C@]43C)[C@H]12` are 10.3 µM and over 100 µM.
In the same order, the values of `C[C@H]1[C@H](C)CC[C@]2(C(=O)Nc3nnn[nH]3)CC[C@]3(C)C(=CC[C@@H]4[C@@]5(C)CC[C@H](O)C(C)(C)[C@@H]5CC[C@]43C)[C@H]12` are 13.3 µM and over 100 µM.
`C[C@H]1[C@H](C)CC[C@]2(C(=O)OCCNc3ccccc3-c3nnn[nH]3)CC[C@]3(C)C(=CC[C@@H]4[C@@]5(C)CC[C@H](O)C(C)(C)[C@@H]5CC[C@]43C)[C@H]12`: the IC50 in series [1] and in series [2] was over 100 µM throughout.
As to `C[C@H]1[C@H](C)CC[C@]2(C(=O)OCCn3nnnc3-c3ccc4c(c3)OCO4)CC[C@]3(C)C(=CC[C@@H]4[C@@]5(C)CC[C@H](O)C(C)(C)[C@@H]5CC[C@]43C)[C@H]12`, the IC50 in series [1] and in series [2] was over 100 µM throughout.
As to `C[C@H]1[C@H](C)CC[C@]2(C(=O)OCn3ncn(-c4ccccc4)c3=O)CC[C@]3(C)C(=CC[C@@H]4[C@@]5(C)CC[C@H](O)C(C)(C)[C@@H]5CC[C@]43C)[C@H]12`, the figures for the half-maximal inhibitory concentration (IC50) in series [1] and in series [2] were 36.9 µM and over 100 µM, respectively.
In the same order, the values of `C[C@H]1[C@H](C)CC[C@]2(C(=O)Nc3nnn[nH]3)CC[C@]3(C)C(=CC[C@@H]4[C@@]5(C)CCC(=O)C(C)(C)[C@@H]5CC[C@]43C)[C@H]12` are 18.1 µM and over 100 µM.
Consider `C[C@H]1[C@H](C)CC[C@]2(C(=O)OCCCNc3nnn[nH]3)CC[C@]3(C)C(=CC[C@@H]4[C@@]5(C)CCC(=O)C(C)(C)[C@@H]5CC[C@]43C)[C@H]12`, for which the figures for the concentration for half-maximal inhibition (IC50) in series [1] and in series [2] were 16.7 µM and over 100 µM, respectively.
For `C[C@H]1[C@H](C)CC[C@]2(C(=O)OCCCn3nnnc3-c3ccc(Cl)cc3)CC[C@]3(C)C(=CC[C@@H]4[C@@]5(C)CC[C@H](O)C(C)(C)[C@@H]5CC[C@]43C)[C@H]12`, in that order: 7.5 µM and over 100 µM.
For `C[C@H]1[C@H](C)CC[C@]2(C(=O)OCCCNc3cccc(-c4nnn[nH]4)c3)CC[C@]3(C)C(=CC[C@@H]4[C@@]5(C)CC[C@H](O)C(C)(C)[C@@H]5CC[C@]43C)[C@H]12`, in that order: 13.2 µM and over 100 µM.
